From PMC9670014 (SLAS discovery : advancing life sciences R & D, 2022) come the findings set out here.

The target of this test is T1, NR2F6 (Mus musculus, UniProt P43136).
T1 sequence (P43136 1-390): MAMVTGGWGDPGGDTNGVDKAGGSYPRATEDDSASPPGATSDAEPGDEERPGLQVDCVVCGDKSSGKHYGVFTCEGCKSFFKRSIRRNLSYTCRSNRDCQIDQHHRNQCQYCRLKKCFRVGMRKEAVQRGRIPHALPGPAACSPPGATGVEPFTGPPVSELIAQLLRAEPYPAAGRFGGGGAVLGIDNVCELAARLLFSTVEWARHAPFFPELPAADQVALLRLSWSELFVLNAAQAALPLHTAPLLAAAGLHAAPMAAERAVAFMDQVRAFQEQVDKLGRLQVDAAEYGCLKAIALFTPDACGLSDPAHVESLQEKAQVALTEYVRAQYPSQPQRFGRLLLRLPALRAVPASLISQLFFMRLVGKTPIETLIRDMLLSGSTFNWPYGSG
The test is described as follows: NR2F6/Il17a luciferase assay in transiently transfected HEK293 cells. The format is cell-based. Particulars: Maxcyte transfected HEK293 cells, 384-well format, Troglitazone 62.5uM. The procedure, abridged:
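HEK293 cells grown in DMEM with 10% heat-inactivated FBS and 1% penicillin-streptomycin, harvested at 70% confluency, and resuspended in electroporation buffer at 1×10^8 cells/mL. Il17a::luc plus NR2F6 or empty vector was electroporated with DNA amount titrated, then recovered 5 h at 37 °C. Luciferase was read with positive control versus untreated samples.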

For the compound `Cc1c(C)c2c(c(C)c1O)CCC(C)(COc1ccc(CC3SC(=O)NC3=O)cc1)O2` (stereo not shown) [Troglitazone], the “NR2F6's repressive transcriptional response (Il17a luciferase signal)” value was “further enhanced”.
